Here are results for 17 compounds from ChEMBL document CHEMBL4346706, “Anti-trypanosomal activity of doubly modified salinomycin derivatives” (Eur J Med Chem, 2019).

Calls of active or inactive are those of the source. The rule behind the calls is not given here. Where only a bound is given, the exact number is not on record here.

For data set [1], the system named is Trypanosoma brucei. Briefly: Antitrypanosomal activity against bloodstream form of Trypanosoma brucei 427-221a assessed as growth inhibition measured after 72 hrs by resazurin dye based assay. A general note: The colour change of resazurin is a common sign of viable cells or microbes.
The nature of data set [2]: Selectivity index, ratio of GI50 for human HL60 cells to GI50 for bloodstream form of Trypanosoma brucei 427-221a. Format: toxicity. The conditions noted are these: read-out: RatioGI50.
A short description of data set [3]: Cytotoxicity against human HL60 cells assessed as growth inhibition after 24 hrs by resazurin dye based assay. Format: cell-based, HL-60. A digest of the protocol:
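HL-60 cells seeded at 5 × 10^4 ml^-1 in Baltz medium with 16.7% heat-inactivated bovine serum, 0.9% DMSO. 37 °C, 5% CO2. Tenfold dilutions from 100 μM to 1 pM. After 24 h, resazurin added and incubation continued a further 48 h. Absorbance read at 570 nm, reference 630 nm. GI50 by linear interpolation against DMSO-only wells. Mean ± SD of three independent experiments.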

A short description of data set [4]: Antiproliferative activity against human HMLER cells assessed as reduction in cell viability after 72 hrs by Cell-Titer Blue reagent based fluorescence microplate reader analysis. Format: functional.
Data set [5] has as its system Trypanosoma brucei. Briefly: Antitrypanosomal activity against bloodstream form of Trypanosoma brucei 427-221a assessed as increase in iono-phoresis by measuring cell swelling at 100 uM measured every 10 mins for 1 hr by light scattering based microplate reader analysis. Format: functional, organism-based. A digest of the protocol: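 Light-scattering swelling assay. Bloodstream forms at 5 × 10^7 cells ml^-1 in Baltz medium with 100 μM ionophore and 0.9% DMSO; controls had DMSO only. Absorbance at 490 nm read every 10 min for one hour. A fall in absorbance is taken as a rise in cell volume. Means of three experiments.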

In general, GI50 refers to the concentration giving 50% growth inhibition. Turning to `C#CCNC(=O)[C@H](CC)[C@H]1CC[C@H](C)[C@H]([C@@H](C)[C@H](O)[C@H](C)C(=O)[C@H](CC)[C@H]2O[C@]3(C=CC(=O)[C@]4(CC[C@@](C)([C@H]5CC[C@](O)(CC)[C@H](C)O5)O4)O3)[C@H](C)C[C@@H]2C)O1`, the 50% growth inhibitory concentration (GI50) with Trypanosoma brucei [1] was 3.18 µM. In addition, the selectivity ratio in data set [2] was 12.1. For the same compound, the concentration for 50% growth inhibition (GI50) at 24 h in data set [3] came out at 38.6 µM.
The IC50 is the concentration that gives 50% inhibition. For the compound `C#CCN[C@@H]1C=C[C@]2(O[C@H]([C@@H](CC)C(=O)[C@@H](C)[C@@H](O)[C@H](C)[C@@H]3O[C@@H]([C@@H](CC)C(=O)O)CC[C@@H]3C)[C@@H](C)C[C@H]2C)O[C@@]12CC[C@@](C)([C@H]1CC[C@](O)(CC)[C@H](C)O1)O2`, in the data set with Trypanosoma brucei [1], the 50% growth inhibitory concentration (GI50) amounted to 0.035 µM. The selectivity ratio in data set [2] came to 300. Further, the 50% growth inhibitory concentration (GI50) at 24 h in data set [3] is 10.5 µM. The IC50 in data set [4] was determined as 0.1 µM. In addition, in the data set with Trypanosoma brucei [5], the result was Active.
In the case of `Cc1ccc(C(=O)Nc2ccc(S(=O)(=O)O)c3cc(S(=O)(=O)O)cc(S(=O)(=O)O)c23)cc1NC(=O)c1cccc(NC(=O)Nc2cccc(C(=O)Nc3cc(C(=O)Nc4ccc(S(=O)(=O)O)c5cc(S(=O)(=O)O)cc(S(=O)(=O)O)c45)ccc3C)c2)c1` [SURAMIN], the 50% growth inhibitory concentration (GI50) in the data set with Trypanosoma brucei [1] was determined as 0.032 µM. For the same compound, the selectivity ratio in data set [2] was more than 3120. In addition, in data set [3], the GI50 at 24 h was more than 100 µM.
Consider `CC[C@@H](C(=O)[C@@H](C)[C@@H](O)[C@H](C)[C@@H]1O[C@@H]([C@@H](CC)C(=O)OCC(F)(F)F)CC[C@@H]1C)[C@H]1O[C@]2(C=CC(=O)[C@]3(CC[C@@](C)([C@H]4CC[C@](O)(CC)[C@H](C)O4)O3)O2)[C@H](C)C[C@@H]1C`, for which the GI50 in the data set on Trypanosoma brucei [1] was 3.01 µM. In data set [2], the selectivity ratio is more than 33.2. In data set [3], the GI50 at 24 h was more than 100 µM.
Consider `CC[C@@H](C(=O)[C@@H](C)[C@@H](O)[C@H](C)[C@@H]1O[C@@H]([C@@H](CC)C(=O)NCCc2ccc(F)cc2)CC[C@@H]1C)[C@H]1O[C@]2(C=C[C@@H](O)[C@]3(CC[C@@](C)([C@H]4CC[C@](O)(CC)[C@H](C)O4)O3)O2)[C@H](C)C[C@@H]1C`, for which the 50% growth inhibitory concentration (GI50) in the data set on Trypanosoma brucei [1] was 2.87 µM. In addition, the selectivity ratio in data set [2] worked out at 4. Also, the 50% growth inhibitory concentration (GI50) at 24 h in data set [3] worked out at 11.6 µM.
Take `CC[C@@H](C(=O)[C@@H](C)[C@@H](O)[C@H](C)[C@@H]1O[C@@H]([C@@H](CC)C(=O)ONC(=O)c2ccccc2)CC[C@@H]1C)[C@H]1O[C@]2(C=C[C@@H](O)[C@]3(CC[C@@](C)([C@H]4CC[C@](O)(CC)[C@H](C)O4)O3)O2)[C@H](C)C[C@@H]1C`: the concentration for 50% growth inhibition (GI50) with Trypanosoma brucei [1] amounted to 0.17 µM. The selectivity ratio in data set [2] was 21.1. In data set [3], the GI50 at 24 h was 3.58 µM.
For `C#CCOC(=O)[C@H](CC)[C@H]1CC[C@H](C)[C@H]([C@@H](C)[C@H](O)[C@H](C)C(=O)[C@H](CC)[C@H]2O[C@]3(C=C[C@@H](O)[C@]4(CC[C@@](C)([C@H]5CC[C@](O)(CC)[C@H](C)O5)O4)O3)[C@H](C)C[C@@H]2C)O1`, in the data set on Trypanosoma brucei [1], the 50% growth inhibitory concentration (GI50) amounted to 2.93 µM. For the same compound, the selectivity ratio in data set [2] is 10.2. Also, the GI50 at 24 h in data set [3] was 30 µM.
With `CC[C@@H](C(=O)[C@@H](C)[C@@H](O)[C@H](C)[C@@H]1O[C@@H]([C@@H](CC)C(=O)O)CC[C@@H]1C)[C@H]1O[C@]2(C=CC(=O)[C@]3(CC[C@@](C)([C@H]4CC[C@](O)(CC)[C@H](C)O4)O3)O2)[C@H](C)C[C@@H]1C`, in the data set on Trypanosoma brucei [1], the 50% growth inhibitory concentration (GI50) is 0.037 µM. Besides, the selectivity ratio in data set [2] came out at 252. Also, the concentration for 50% growth inhibition (GI50) at 24 h in data set [3] is 9.21 µM. Further, in the data set on Trypanosoma brucei [5], the result was Active.
As for `C#CCNC(=O)[C@H](CC)[C@H]1CC[C@H](C)[C@H]([C@@H](C)[C@H](O)[C@H](C)C(=O)[C@H](CC)[C@H]2O[C@]3(C=C[C@@H](NCC#C)[C@]4(CC[C@@](C)([C@H]5CC[C@](O)(CC)[C@H](C)O5)O4)O3)[C@H](C)C[C@@H]2C)O1`, the 50% growth inhibitory concentration (GI50) in the data set with Trypanosoma brucei [1] worked out at 3.04 µM. Moreover, the selectivity ratio in data set [2] stood at 12.8. Further, in data set [3], the GI50 at 24 h turned out to be 38.9 µM.
Turning to `CC[C@@H](C(=O)[C@@H](C)[C@@H](O)[C@H](C)[C@@H]1O[C@@H]([C@@H](CC)C(=O)NCCc2ccc(F)cc2)CC[C@@H]1C)[C@H]1O[C@]2(C=CC(=O)[C@]3(CC[C@@](C)([C@H]4CC[C@](O)(CC)[C@H](C)O4)O3)O2)[C@H](C)C[C@@H]1C`, the 50% growth inhibitory concentration (GI50) with Trypanosoma brucei [1] stood at 2.99 µM. Besides, in data set [2], the selectivity ratio worked out at 31.7. The GI50 at 24 h in data set [3] is 94.7 µM.
With `C#CCNC(=O)[C@H](CC)[C@H]1CC[C@H](C)[C@H]([C@@H](C)[C@H](O)[C@H](C)C(=O)[C@H](CC)[C@H]2O[C@]3(C=C[C@@H](O)[C@]4(CC[C@@](C)([C@H]5CC[C@](O)(CC)[C@H](C)O5)O4)O3)[C@H](C)C[C@@H]2C)O1`, in the data set with Trypanosoma brucei [1], the GI50 is 3.06 µM. For the same compound, in data set [2], the selectivity ratio is 11.6. The GI50 at 24 h in data set [3] is 35.5 µM.
Take `C#CCOC(=O)[C@H](CC)[C@H]1CC[C@H](C)[C@H]([C@@H](C)[C@H](O)[C@H](C)C(=O)[C@H](CC)[C@H]2O[C@]3(C=CC(=O)[C@]4(CC[C@@](C)([C@H]5CC[C@](O)(CC)[C@H](C)O5)O4)O3)[C@H](C)C[C@@H]2C)O1`: the GI50 with Trypanosoma brucei [1] was 3.03 µM. In data set [2], the selectivity ratio stood at 9.8. Moreover, in data set [3], the GI50 at 24 h was found to be 29.6 µM.
Consider `CC[C@@H](C(=O)[C@@H](C)[C@@H](O)[C@H](C)[C@@H]1O[C@@H]([C@@H](CC)C(=O)ONC(=O)c2ccccc2)CC[C@@H]1C)[C@H]1O[C@]2(C=CC(=O)[C@]3(CC[C@@](C)([C@H]4CC[C@](O)(CC)[C@H](C)O4)O3)O2)[C@H](C)C[C@@H]1C`, for which, in the data set with Trypanosoma brucei [1], the 50% growth inhibitory concentration (GI50) came out at 0.032 µM. In addition, the selectivity ratio in data set [2] was found to be 70. Moreover, in data set [3], the GI50 at 24 h is 2.24 µM. Also, the outcome with Trypanosoma brucei [5] was inactive.
Regarding `CC[C@@H](C(=O)[C@@H](C)[C@@H](O)[C@H](C)[C@@H]1O[C@@H]([C@@H](CC)C(=O)ONC(=O)c2ccccc2O)CC[C@@H]1C)[C@H]1O[C@]2(C=CC(=O)[C@]3(CC[C@@](C)([C@H]4CC[C@](O)(CC)[C@H](C)O4)O3)O2)[C@H](C)C[C@@H]1C`, the 50% growth inhibitory concentration (GI50) in the data set with Trypanosoma brucei [1] came out at 0.034 µM. Further, the selectivity ratio in data set [2] came to 56.8. The GI50 at 24 h in data set [3] stood at 1.93 µM. Also, the outcome in the data set on Trypanosoma brucei [5] was inactive.
On to `CC[C@@H](C(=O)[C@@H](C)[C@@H](O)[C@H](C)[C@@H]1O[C@@H]([C@@H](CC)C(=O)O)CC[C@@H]1C)[C@H]1O[C@]2(C=C[C@@H](O)[C@]3(CC[C@@](C)([C@H]4CC[C@](O)(CC)[C@H](C)O4)O3)O2)[C@H](C)C[C@@H]1C` [SALINOMYCIN], for which, in the data set on Trypanosoma brucei [1], the concentration for 50% growth inhibition (GI50) stood at 0.21 µM. In data set [2], the selectivity ratio worked out at 31.6. Besides, in data set [3], the GI50 at 24 h was 6.63 µM.
As for `CC[C@@H](C(=O)[C@@H](C)[C@@H](O)[C@H](C)[C@@H]1O[C@@H]([C@@H](CC)C(=O)OCC(F)(F)F)CC[C@@H]1C)[C@H]1O[C@]2(C=C[C@@H](O)[C@]3(CC[C@@](C)([C@H]4CC[C@](O)(CC)[C@H](C)O4)O3)O2)[C@H](C)C[C@@H]1C`, the GI50 with Trypanosoma brucei [1] turned out to be 2.9 µM. Further, the selectivity ratio in data set [2] was 11.2. The GI50 at 24 h in data set [3] amounted to 32.5 µM.
Turning to `CC[C@@H](C(=O)[C@@H](C)[C@@H](O)[C@H](C)[C@@H]1O[C@@H]([C@@H](CC)C(=O)ONC(=O)c2ccccc2O)CC[C@@H]1C)[C@H]1O[C@]2(C=C[C@@H](O)[C@]3(CC[C@@](C)([C@H]4CC[C@](O)(CC)[C@H](C)O4)O3)O2)[C@H](C)C[C@@H]1C`, the concentration for 50% growth inhibition (GI50) with Trypanosoma brucei [1] amounted to 0.035 µM. The selectivity ratio in data set [2] was 60.6. Besides, the GI50 at 24 h in data set [3] is 2.12 µM. In addition, in the data set on Trypanosoma brucei [5], the result was inactive.
